# Measurements reported in PMC4750707 (Antimicrobial Agents and Chemotherapy, 2016).
# Assays:
# H. influenzae = test: Broth microdilution MIC; type: cell-based; settings: Haemophilus influenzae
# Outline: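 MICs by CLSI broth microdilution in cation-adjusted Mueller-Hinton broth. Strains grown in BHI broth at 35°C: E. coli K-12, P. aeruginosa 1771 and S. aureus ATCC 29213. H. influenzae Rd grown in BHI with Haemophilus test medium supplement (hemin and β-NAD, 15 μg/ml each).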
# S. pneumoniae = test: Broth microdilution MIC; type: cell-based; settings: Streptococcus pneumoniae
# Outline: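 MICs by CLSI broth microdilution in cation-adjusted Mueller-Hinton broth plus 2.5% lysed horse blood. S. pneumoniae R6 grown on blood agar at 37°C under 5% CO2.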
# H. influenzae PBP1a = H. influenzae PBP1a (Haemophilus influenzae, UniProt P31776); test: PBP competition assay with Bocillin FL; type: binding
# H. influenzae PBP1a, sequence (P31776 whole entry): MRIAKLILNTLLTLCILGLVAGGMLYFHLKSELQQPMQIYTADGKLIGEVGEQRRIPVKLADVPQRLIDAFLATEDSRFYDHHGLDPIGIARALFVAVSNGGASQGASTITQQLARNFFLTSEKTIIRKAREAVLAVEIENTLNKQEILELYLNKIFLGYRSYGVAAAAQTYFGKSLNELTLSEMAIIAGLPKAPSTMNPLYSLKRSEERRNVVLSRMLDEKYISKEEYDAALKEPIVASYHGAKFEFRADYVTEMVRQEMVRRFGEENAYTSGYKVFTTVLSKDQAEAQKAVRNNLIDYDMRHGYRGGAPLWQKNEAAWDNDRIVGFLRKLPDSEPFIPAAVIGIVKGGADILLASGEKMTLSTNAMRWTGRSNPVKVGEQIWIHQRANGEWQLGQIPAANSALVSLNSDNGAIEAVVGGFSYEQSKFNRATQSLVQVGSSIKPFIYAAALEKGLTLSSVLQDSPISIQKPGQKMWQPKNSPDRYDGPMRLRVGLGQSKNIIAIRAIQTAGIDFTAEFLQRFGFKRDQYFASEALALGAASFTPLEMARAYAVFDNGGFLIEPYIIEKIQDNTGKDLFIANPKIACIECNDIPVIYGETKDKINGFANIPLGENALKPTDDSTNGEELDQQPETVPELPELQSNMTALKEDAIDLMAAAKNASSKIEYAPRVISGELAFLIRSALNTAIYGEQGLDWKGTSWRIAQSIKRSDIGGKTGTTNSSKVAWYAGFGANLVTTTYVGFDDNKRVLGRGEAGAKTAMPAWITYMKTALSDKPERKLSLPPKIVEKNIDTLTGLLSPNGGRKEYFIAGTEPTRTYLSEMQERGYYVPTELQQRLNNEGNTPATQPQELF
# Outline: (§1)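 H. influenzae Rd grown in supplemented BHI at 35°C (A600 0.6–0.7). Cells in KPN buffer (20 mM K-phosphate, 140 mM NaCl, pH 7.5), lysozyme-treated 30 min, French-pressed; membranes at 150,000 × g. Used 100–120 μg membrane protein. Test compound 10 min at 30°C, then Bocillin FL 100 μM final for 20 min. Gel fluorescence band volumes; IC50 from three assays of six concentrations.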
# H. influenzae PBP1b = H. influenzae PBP1b (Haemophilus influenzae, UniProt P45345); test: PBP competition assay with Bocillin FL; type: binding
# H. influenzae PBP1b, sequence (P45345 whole entry): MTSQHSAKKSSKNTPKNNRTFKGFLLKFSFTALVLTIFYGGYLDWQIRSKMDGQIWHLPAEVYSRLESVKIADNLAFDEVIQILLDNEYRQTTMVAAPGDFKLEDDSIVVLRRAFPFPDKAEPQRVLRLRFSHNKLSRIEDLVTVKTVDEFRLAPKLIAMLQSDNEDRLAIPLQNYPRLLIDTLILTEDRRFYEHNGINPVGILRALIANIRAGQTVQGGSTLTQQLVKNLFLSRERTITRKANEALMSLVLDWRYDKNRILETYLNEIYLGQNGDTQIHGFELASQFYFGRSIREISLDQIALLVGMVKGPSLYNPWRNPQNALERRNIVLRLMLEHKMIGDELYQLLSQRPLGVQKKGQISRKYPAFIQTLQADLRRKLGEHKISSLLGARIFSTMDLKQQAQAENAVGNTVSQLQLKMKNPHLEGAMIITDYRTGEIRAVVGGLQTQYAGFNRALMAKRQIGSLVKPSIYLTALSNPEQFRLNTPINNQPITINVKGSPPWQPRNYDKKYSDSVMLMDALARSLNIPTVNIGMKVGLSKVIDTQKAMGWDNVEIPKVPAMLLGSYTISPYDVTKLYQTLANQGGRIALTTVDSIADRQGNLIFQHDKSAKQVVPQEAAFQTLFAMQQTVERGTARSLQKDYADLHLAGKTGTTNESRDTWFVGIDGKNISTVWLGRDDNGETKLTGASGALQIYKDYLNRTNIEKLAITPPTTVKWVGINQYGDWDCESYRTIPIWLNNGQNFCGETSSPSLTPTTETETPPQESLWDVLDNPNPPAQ
# Outline: as §1
# H. influenzae PBP3a/b = H. influenzae PBP3a/b (Haemophilus influenzae, UniProt P45059); test: PBP competition assay with Bocillin FL; type: binding
# H. influenzae PBP3a/b, sequence (P45059 66-580 limits assumed): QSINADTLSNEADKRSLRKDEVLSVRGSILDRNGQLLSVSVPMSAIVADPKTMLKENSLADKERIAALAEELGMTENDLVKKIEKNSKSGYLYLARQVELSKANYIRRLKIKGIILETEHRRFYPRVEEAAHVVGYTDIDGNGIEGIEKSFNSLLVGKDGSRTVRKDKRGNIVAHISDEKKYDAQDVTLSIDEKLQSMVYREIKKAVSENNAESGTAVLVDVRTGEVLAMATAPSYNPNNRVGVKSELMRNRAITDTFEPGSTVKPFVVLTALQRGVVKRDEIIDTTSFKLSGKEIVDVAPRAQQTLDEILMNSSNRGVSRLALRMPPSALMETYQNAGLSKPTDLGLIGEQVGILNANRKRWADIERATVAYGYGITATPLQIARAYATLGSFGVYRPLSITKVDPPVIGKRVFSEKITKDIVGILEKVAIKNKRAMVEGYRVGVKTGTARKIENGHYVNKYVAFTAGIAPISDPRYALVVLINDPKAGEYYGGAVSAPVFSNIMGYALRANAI
# Outline: as §1
# H. influenzae PBP4 = H. influenzae PBP4 (Haemophilus influenzae, UniProt P45161); test: PBP competition assay with Bocillin FL; type: binding
# H. influenzae PBP4, sequence (P45161 27-479): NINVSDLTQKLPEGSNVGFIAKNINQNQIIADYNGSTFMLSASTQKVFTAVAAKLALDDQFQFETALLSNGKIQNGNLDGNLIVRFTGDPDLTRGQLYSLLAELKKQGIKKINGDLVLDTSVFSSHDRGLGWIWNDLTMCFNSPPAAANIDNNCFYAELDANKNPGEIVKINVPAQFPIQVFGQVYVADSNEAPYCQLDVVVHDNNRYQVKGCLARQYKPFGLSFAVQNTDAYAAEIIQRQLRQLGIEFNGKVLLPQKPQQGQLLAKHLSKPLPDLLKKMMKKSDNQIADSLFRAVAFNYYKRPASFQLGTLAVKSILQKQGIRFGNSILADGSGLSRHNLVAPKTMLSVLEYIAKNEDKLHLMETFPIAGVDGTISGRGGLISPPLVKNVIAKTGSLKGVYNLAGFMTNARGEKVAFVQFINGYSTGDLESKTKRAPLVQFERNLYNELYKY
# Outline: as §1
# S. pneumoniae PBP2X = S. pneumoniae PBP2X (Streptococcus pneumoniae, UniProt P59676); test: PBP competition assay with Bocillin FL; type: binding
# S. pneumoniae PBP2X, sequence (P59676 whole entry): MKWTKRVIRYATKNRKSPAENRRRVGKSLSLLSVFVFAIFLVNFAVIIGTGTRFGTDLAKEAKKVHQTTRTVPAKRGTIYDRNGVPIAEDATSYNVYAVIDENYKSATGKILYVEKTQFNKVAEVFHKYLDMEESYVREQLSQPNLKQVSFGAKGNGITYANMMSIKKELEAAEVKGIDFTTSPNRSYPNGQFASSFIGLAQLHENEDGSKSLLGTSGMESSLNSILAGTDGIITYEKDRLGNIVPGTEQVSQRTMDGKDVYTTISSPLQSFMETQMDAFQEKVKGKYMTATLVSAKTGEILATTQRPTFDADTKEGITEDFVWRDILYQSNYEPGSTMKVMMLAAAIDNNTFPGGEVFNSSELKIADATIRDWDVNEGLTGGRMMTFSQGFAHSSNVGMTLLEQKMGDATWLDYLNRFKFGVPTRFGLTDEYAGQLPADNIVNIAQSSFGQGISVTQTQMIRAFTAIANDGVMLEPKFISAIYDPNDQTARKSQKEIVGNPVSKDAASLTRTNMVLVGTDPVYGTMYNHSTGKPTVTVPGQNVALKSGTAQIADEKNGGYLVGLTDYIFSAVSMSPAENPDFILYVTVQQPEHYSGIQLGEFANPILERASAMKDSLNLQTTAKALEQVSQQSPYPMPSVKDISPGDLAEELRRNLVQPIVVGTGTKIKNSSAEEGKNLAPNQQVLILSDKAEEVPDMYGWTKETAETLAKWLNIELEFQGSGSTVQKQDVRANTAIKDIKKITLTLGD
# Outline: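 S. pneumoniae R6 was grown on blood agar at 37°C under 5% CO2, then in BHI with agitation to A600 ~1.0. Cells in KPN buffer pH 7.5 were lysozyme-treated and French-pressed; membranes (30–40 μg protein) were used. Test compound 10 min at 30°C, then Bocillin FL 100 μM final for 20 min. SDS-PAGE fluorescence; IC50 from three assays of six concentrations.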
smiles,measurement,setting,value
"NC(=O)[C@@H]1CC[C@@H]2CN1C(=O)N2OS(=O)(=O)O [AVI, avibactam]",MIC,H. influenzae,64 µg/mL
same,MIC,S. pneumoniae,256 µg/mL
same,IC50,H. influenzae PBP1a,> 121 µM
same,IC50,H. influenzae PBP1b,> 121 µM
same,IC50,H. influenzae PBP3a/b,> 121 µM
same,IC50,H. influenzae PBP4,> 121 µM
same,IC50,S. pneumoniae PBP2X,> 241 µM
